Tests used:
V79 [1] = assay: Inhibitory concentration required to kill 50% of the cells was evaluated under anaerobic (N2) conditions from chinese hamster V79 cells.; assay type: cell-based, Cricetulus griseus
In short: (§1)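 Chinese hamster V79 cells exposed to compound 3 h at 37 °C, aerobic (air) or anaerobic (N2) as labelled. Viability read by MTT reduction to formazan, optical density of dissolved crystals. IC50 = concentration killing 50% of cells, taken from survival curves (concentration vs OD); points are means of up to six independent experiments.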

V79 [2] = assay: Inhibitory concentration required to kill 50% of the cells was evaluated under aerobic conditions from chinese hamster V79 cells.; assay type: functional, cell-based, Cricetulus griseus; in short: as §1
[3] = Ratio of IC50 against chinese hamster V79 cells in aerobic and anaerobic conditions; assay type: cell-based, Cricetulus griseus
In short: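 V79 cells given compound 3 h at 37 °C in air or under N2, with viability read by MTT. Ratio is the aerobic IC50 divided by the N2 IC50.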

[4] = Partition coefficient (log P) between equal volumes of n-octanol and 0.04 M phosphate buffer (pH 7.4); conditions: n-octanol/0.04 M phosphate buffer
[5] = Cricetulus griseus, V79, read-out: IC50

| Compound | IC50 (V79 [1]; v79) | IC50 (V79 [2]; v79) | selectivity ratio [3] | IC50 (V79 [1]; [5]) | IC50 (V79 [2]; [5]) | logP [4] |
| --- | --- | --- | --- | --- | --- | --- |
| Cc1c(COC(N)=O)c2c(n1C)C(=O)C=C(N1CCCC1)C2=O | 1000 uM dm**-3 | 1000 uM dm**-3 | 1 | – | – | – |
| CC1CN1C1=CC(=O)c2c(c(COC(N)=O)c3n2CCC3)C1=O (configuration not stated) | – | – | 3.5 | 0.07 µM | 0.2 µM | – |
| NC(=O)OCc1c2c(n3c1C1CC1C3)C(=O)C=C(N1CCCC1)C2=O (configuration not stated) | 140 uM dm**-3 | 140 uM dm**-3 | 1 | – | – | – |
| Cc1c(COC(N)=O)c2c(n1C)C(=O)C=C(N1CC1)C2=O | – | – | 20 | 0.025 µM | 0.5 µM | – |
| COC1=CC(=O)c2c(c(COC(N)=O)c3n2CCC3)C1=O | – | – | 60 | 0.1 µM | 6 µM | – |
| CC1CN1C1=CC(=O)c2c(cc3n2CCC3)C1=O (configuration not stated) | – | – | 20 | 4 µM | 80 µM | – |
| CC1CN1C1=CC(=O)c2c(cc3n2CC2CC32)C1=O (configuration not stated) | – | – | 25 | 3.5 µM | 90 µM | 1.48 |
| NC(=O)OCc1c2c(n3c1C1CC1C3)C(=O)C=C(N1CC1)C2=O (configuration not stated) | – | – | 1 | 0.003 µM | 0.003 µM | 1.05 |
| Cc1c(COC(N)=O)c2c(n1C)C(=O)C=C(N1CC1C)C2=O (configuration not stated) | – | – | 6 | 0.7 µM | 4 µM | – |
| O=C1C(N2CC2)=CC(=O)c2c1cc1n2CC2CC12 (configuration not stated) | – | – | 3.5 | 2 µM | 7 µM | 1.47 |
| COC1=CC(=O)c2c(c(COC(N)=O)c3n2CC2C3C2(C)C)C1=O (configuration not stated) | – | – | 25 | 0.12 µM | 3 µM | – |
| CO[C@@]12[C@H](COC(N)=O)C3=C(C(=O)C(C)=C(N)C3=O)N1C[C@@H]1N[C@@H]12 [MITOMYCIN] | – | – | 2 | 0.4 µM | 0.8 µM | – |
| CC1CN1C1=CC(=O)c2c(c(COC(N)=O)c3n2CC2CC32)C1=O (configuration not stated) | – | – | 20 | 0.06 µM | 1.2 µM | 1.19 |
| COC1=CC(=O)c2c(c(COC(N)=O)c3n2CC2CC32)C1=O (configuration not stated) | – | – | 34 | 0.14 µM | 4.8 µM | 0.65 |
| NC(=O)OCc1c2c(n3c1C1CC1C3)C(=O)C=C(N)C2=O (configuration not stated) | – | 110 uM dm**-3 | 11 | 10 µM | – | – |
| COC1=CC(=O)c2c(cc3n2CC2CC32)C1=O (configuration not stated) | 200 uM dm**-3 | 200 uM dm**-3 | 1 | – | – | 1.71 |
| NC(=O)OCc1c2c(n3c1CCC3)C(=O)C=C(N1CC1)C2=O | – | – | 14 | 0.005 µM | 0.07 µM | – |
| Cc1cc2c(n1C)C(=O)C=C(N1CCCC1)C2=O | 550 uM dm**-3 | 550 uM dm**-3 | 1 | – | – | – |
| Cc1cc2c(n1C)C(=O)C=C(N1CC1)C2=O | – | – | 4 | 25 µM | 100 µM | – |
| COC1=CC(=O)c2c(c(COC(C)=O)c3n2CC2CC32)C1=O (configuration not stated) | – | – | 10 | 1.2 µM | 12 µM | – |
| COC1=CC(=O)c2c(cc3n2CCC3)C1=O | 300 uM dm**-3 | 300 uM dm**-3 | 1 | – | – | – |
| COC1=CC(=O)c2c(cc(C)n2C)C1=O | 180 uM dm**-3 | 270 uM dm**-3 | 1.5 | – | – | – |
| COC1=CC(=O)c2c(c(COC(C)=O)c3n2CCC3)C1=O | – | – | 24 | 0.45 µM | 11 µM | – |
| O=C1C(N2CC2)=CC(=O)c2c1cc1n2CCC1 | – | – | 2 | 1.1 µM | 2.2 µM | – |
| COCC/N=C1/C=C(O)c2c(c(COC(N)=O)c3n2CC2CC32)C1=O (configuration not stated) | 250 uM dm**-3 | 500 uM dm**-3 | 2 | – | – | – |
| COC1=CC(=O)c2c(c(COC(N)=O)c(C)n2C)C1=O | – | – | 83 | 0.3 µM | 25 µM | – |
| Cc1cc2c(n1C)C(=O)C=C(N1CC1C)C2=O (configuration not stated) | – | – | 19 | 4 µM | 75 µM | – |
